Values after ≈ are worked out from the molar mass of the structure shown. “Also recorded” adds a separate entry of the source.
Tests used:
Assay type in all cases: cell-based
caspase-3 = experiment: Caspase-3 activity assay; conditions: MDAMB-231, compound at IC50, 24 hours, vs untreated
PKCα = PKCα (Homo sapiens, UniProt P17252); experiment: Immunoblotting to detect PKCα translocation from cytosol to plasma membrane; conditions: MDAMB-231, compound at IC50, 30 minutes, cytosolic PKCα normalized to 100%
MDAMB-231 cells = experiment: DNA fragmentation
[1] = test system: MCF-7 breast cancer cells; experiment: MTT viability assay, MCF-7; conditions: Homo sapiens, MCF7, 48 h, read-out: Anticancer activity (IC50 ± SD) MCF-7
caspase-9 = experiment: Caspase-9 activity assay; conditions: MDAMB-231, compound at IC50, 24 hours, vs untreated
cytochrome c = experiment: Mitochondrial cyt c release, immunofluorescence; conditions: MDAMB-231, compound at IC50, 24 hours
Method in brief: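 Mitochondria were labelled with MitoTracker Red (200 nM, 45 min), and cytochrome c was immunostained with an anti-cyt c antibody followed by FITC anti-mouse secondary (4 h, 37 °C). Coverslips were mounted and examined by fluorescence microscopy for cyt c relocation.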

translocation of PKC from cytosol to the plasma membrane (PKCα): 17%±1.9%
IC50 [1]: 5 ± 0.8 µg/mL (≈ 13.6 µM)
SMILES: COc1cc(/C=C/C(=O)CC(=O)/C=C/c2ccc(O)c(OC)c2)ccc1O [Curcumin]
increase in caspase-3 activity (caspase-3): 65%
genomic DNA fragmentation (MDAMB-231 cells; MDAMB-231, compound at IC50, 12 hours, agarose gel): produced distinct DNA fragments; also recorded: showed DNA fragments of different sizes
genomic DNA fragmentation in presence of NAC (MDAMB-231 cells; MDAMB-231 preincubated with NAC (5 mM)): intact gDNA with no visible appearance of DNA fragments
increase in caspase-9 activity (caspase-9): 35%
release of cyt c from mitochondria to cytosol (cytochrome c): release of cyt c

Source: publication PMC5204042 (Journal of Breast Cancer, 2016)
